The source made the active and inactive calls. The rule behind the calls is not given here.
Tests used:
[1] = system: Human immunodeficiency virus 1; experiment: Antiviral activity against HIV1 HXB2 in HOS-CD4-CXCR4 cells by viral infectivity assay; format: functional, organism-based; settings: Human immunodeficiency virus 1, HXB2
Outline: (§1)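 Single-cycle pseudovirion entry assay. HXB2 pseudovirions were used on HOS-CD4-CXCR4 cells, and BaL or JRFL on HOS-CD4-CCR5 cells. 8 μg/ml DEAE-Dextran served as fusion enhancer, and medium was changed ≈24 h post-infection. DMSO-dissolved samples were run at 1% final DMSO against a 1% DMSO uninhibited control. IC50 comes from duplicate assays. Toxicity was checked microscopically and by luciferase with VSV-G pseudotyped virions, where a >10% loss meant toxicity.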

[2] = system: Human immunodeficiency virus 1; experiment: Antiviral activity against HIV1 JRFL in HOS-CD4-CCR5 cells by viral infectivity assay; format: functional, organism-based; settings: Human immunodeficiency virus 1, JRFL; outline: as §1
[3] = Binding affinity to HIV1 N-trimer gp41 mimic IZN36 by surface plasmon resonance analysis
[4] = system: Human immunodeficiency virus 1; experiment: Antiviral activity against HIV1 JRFL in HOS-CD4-CCR5 cells at 100 uM by viral infectivity assay; format: functional, organism-based
Outline: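 JRFL pseudovirions were tested in single-cycle infection of HOS-CD4-CCR5 cells with 8 μg/ml DEAE-Dextran and a medium change ≈24 h post-infection. Inhibition was scored at 100 μM. DMSO-dissolved samples were at 1% final DMSO, normalized to a 1% DMSO control.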

[5] = system: Human immunodeficiency virus 1; experiment: Antiviral activity against HIV1 BaL in HOS-CD4-CCR5 cells by viral infectivity assay; format: functional, organism-based; settings: Human immunodeficiency virus 1, BaL; outline: as §1
HOS = experiment: Cytotoxicity in VSV-G pseudotyped virion infected human HOS-CD4-CXCR4 cells assessed as luciferase level at 100 uM after 24 hrs; format: cell-based
Outline: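 Single-cycle infection in HOS-CD4 target cells with VSV-G-pseudotyped luciferase virions in the presence of peptide, using 8 μg/ml DEAE-Dextran as fusion enhancer. Media were changed about 24 h after infection. DMSO-dissolved samples were run at 1% final DMSO against a 1% DMSO uninhibited control. A luciferase drop of more than 10% counted as cytotoxicity, alongside microscopic inspection at about 24 h.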

Compound: CC(C)C[C@@H](NC(=O)[C@@H](Cc1c[nH]c2ccccc12)NC(=O)[C@@H](CCC(N)=O)NC(=O)[C@@H](Cc1c[nH]c2ccccc12)NC(=O)[C@@H](CCC(=O)O)NC(=O)[C@@H](CCCCN)NC(=O)[C@@H](Cc1ccc(O)cc1)NC(=O)[C@@H](CC(=O)O)NC(=O)[C@@H](CS)NC(=O)[C@@H](C)NC(=O)CNC(=O)[C@H](N)CCCCN)C(=O)N[C@H](CS)C(=O)N[C@H](C)C(=O)N[C@H](C)C(=O)O
- IC50 [1]: 1700 nM
- IC50 [2]: 110000 nM
- Kd [3]: 170 nM

Compound: CC(C)C[C@@H](NC(=O)[C@@H](Cc1c[nH]c2ccccc12)NC(=O)[C@@H](CCCNC(=N)N)NC(=O)[C@@H](Cc1c[nH]c2ccccc12)NC(=O)[C@@H](CCC(=O)O)NC(=O)[C@H]1CCCN1C(=O)[C@@H](CO)NC(=O)[C@@H](CCC(=O)O)NC(=O)[C@H](CS)NC(=O)[C@@H](C)NC(=O)CNC(=O)[C@@H](CCCCN)NC(=O)[C@H](N)CCCCN)C(=O)N[C@@H](CS)C(=O)N[C@H](C)C(=O)N[C@H](C)C(=O)O
- Activity [4]: inactive

Compound: CC(C)C[C@@H](NC(=O)[C@@H](Cc1c[nH]c2ccccc12)NC(=O)[C@@H](CCC(N)=O)NC(=O)[C@@H](Cc1c[nH]c2ccccc12)NC(=O)[C@@H](CCC(=O)O)NC(=O)[C@H]1CCCN1C(=O)[C@@H](Cc1ccc(O)cc1)NC(=O)[C@@H](CC(=O)O)NC(=O)[C@@H](CS)NC(=O)[C@@H](C)NC(=O)CNC(=O)[C@H](N)CCCCN)C(=O)N[C@H](CS)C(=O)N[C@H](C)C(=O)N[C@H](C)C(=O)O
- IC50 [1]: 620 nM
- IC50 [2]: 24000 nM
- IC50 [5]: 2200 nM
- Kd [3]: 80 nM

Compound: CC(C)C[C@@H](NC(=O)[C@@H](Cc1c[nH]c2ccccc12)NC(=O)[C@@H](CCCNC(=N)N)NC(=O)[C@@H](Cc1c[nH]c2ccccc12)NC(=O)[C@@H](CCC(=O)O)NC(=O)[C@H]1CCCN1C(=O)[C@@H](Cc1ccc(O)cc1)NC(=O)[C@@H](CC(=O)O)NC(=O)[C@@H](CS)NC(=O)[C@@H](C)NC(=O)CNC(=O)[C@H](N)CCCCN)C(=O)N[C@H](CS)C(=O)N[C@H](C)C(=O)N[C@H](C)C(=O)O
- IC50 [1]: 1300 nM
- IC50 [2]: 66000 nM
- Kd [3]: 130 nM

Compound: CC(C)C[C@@H](NC(=O)[C@@H](CC(C)C)NC(=O)[C@@H](CCC(=O)O)NC(=O)[C@@H](CS)NC(=O)[C@@H](C)NC(=O)CNC(=O)[C@@H](CCCCN)NC(=O)[C@H](N)CCCCN)C(=O)NCC(=O)N[C@H](Cc1c[nH]c2ccccc12)C(=O)N[C@H](CCC(=O)O)C(=O)N[C@H](Cc1c[nH]c2ccccc12)C(=O)N[C@H](C)C(=O)N[C@H](Cc1c[nH]c2ccccc12)C(=O)N[C@H](CC(C)C)C(=O)N[C@H](CS)C(=O)N[C@H](C)C(=O)N[C@H](C)C(=O)O
- IC50 [1]: 9500 nM
- IC50 [2]: > 25000 nM
- IC50 [5]: 12000 nM
- Activity (HOS): Toxic
- Kd [3]: 7000 nM

Compound: CC(C)C[C@@H](NC(=O)[C@@H](Cc1c[nH]c2ccccc12)NC(=O)[C@@H](CCCNC(=N)N)NC(=O)[C@@H](Cc1c[nH]c2ccccc12)NC(=O)[C@@H](CCC(=O)O)NC(=O)[C@H]1CCCN1C(=O)[C@@H](CO)NC(=O)[C@@H](CCC(=O)O)NC(=O)[C@@H](CS)NC(=O)[C@@H](C)NC(=O)CNC(=O)[C@@H](CCCCN)NC(=O)[C@H](N)CCCCN)C(=O)N[C@H](CS)C(=O)N[C@H](C)C(=O)N[C@H](C)C(=O)O
- IC50 [1]: 2200 nM

Compound: CC(C)C[C@@H](NC(=O)[C@@H](Cc1c[nH]c2ccccc12)NC(=O)[C@@H](CCCNC(=N)N)NC(=O)[C@@H](Cc1c[nH]c2ccccc12)NC(=O)[C@@H](CCC(=O)O)NC(=O)[C@H]1CCCN1C(=O)[C@@H](Cc1ccc(O)cc1)NC(=O)[C@@H](CC(=O)O)NC(=O)[C@@H](CS)NC(=O)[C@@H](C)NC(=O)CNC(=O)[C@@H](CCCCN)NC(=O)[C@H](N)CCCCN)C(=O)N[C@H](CS)C(=O)N[C@H](C)C(=O)N[C@H](C)C(=O)O
- IC50 [1]: 2600 nM
- Kd [3]: 170 nM
